Test results reported in ChEMBL document CHEMBL1142319, “New antitumor imidazo[2,1-b]thiazole guanylhydrazones and analogues” (2008).

How the values were obtained:
Assay type in all cases: functional
Settings in all cases: for TGI: read-out: pTGI (converted)
[1] = test system: Cancer cell lines; experiment: Inhibition of human colon cancer cells
In short: (§1)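 NCI 60-cell-line panel, with results grouped by tissue subpanel. Compounds dissolved in DMSO and tested at five 10-fold dilutions, top concentration 10^-4 M. Values given as -log molar concentration for 50% growth inhibition (pGI50), total growth inhibition (pTGI) and 50% cell kill (pLC50), with subpanel means calculated.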

[2] = test system: Leukemia cell; experiment: Inhibition of human leukemia cells; in short: as §1
[3] = test system: Cancer cell lines; experiment: Inhibition of human non-small cell lung cancer cells; in short: as §1
[4] = test system: Cancer cell lines; experiment: Inhibition of human CNS cancer cells; in short: as §1
[5] = test system: Melanoma cell; experiment: Inhibition of human melanoma cells; in short: as §1
[6] = test system: Cancer cell lines; experiment: Inhibition of human ovarian cancer cells; in short: as §1
[7] = test system: Cancer cell lines; experiment: Inhibition of human renal cancer cells; in short: as §1
[8] = test system: Cancer cell lines; experiment: Inhibition of human prostate cancer cells; in short: as §1
[9] = test system: Cancer cell lines; experiment: Inhibition of human breast cancer cells; in short: as §1

Compound | GI50 [1] [µM] | GI50 [2] [µM] | GI50 [3] [µM] | GI50 [4] [µM] | GI50 [5] [µM] | GI50 [6] [µM] | GI50 [7] [µM] | GI50 [8] [µM] | GI50 [9] [µM] | TGI [1] [µM] | TGI [2] [µM] | TGI [3] [µM] | TGI [4] [µM] | TGI [5] [µM] | TGI [6] [µM] | TGI [7] [µM] | TGI [8] [µM] | TGI [9] [µM]
N=C(N)N/N=C/c1c(-c2ccsc2)nc2sccn12 | 14.1 | 6.92 | 15.1 | 15.1 | 17 | 15.5 | 14.8 | 14.8 | 17.4 | 29.5 | 24 | 30.2 | 28.8 | 31.6 | 31.6 | 29.5 | 28.8 | 31.6
CCOC(=O)c1nc2sc(Cl)cn2c1/C=N\NC(=N)N | 20.9 | 14.1 | 18.2 | 19.5 | 19.5 | 20.9 | 21.4 | 17 | 22.9 | 47.9 | 38.9 | 41.7 |  | 45.7 |  |  | 38.9 | 
N=C(N)N/N=C/c1c(-c2cccs2)nc2n1CCS2 | 17.4 | 18.6 | 28.8 | 19.1 | 21.4 | 39.8 | 22.9 | 19.5 | 17.4 | 38.9 | 38.9 |  | 39.8 | 38 |  |  | 36.3 | 40.7
Cc1cc(-c2nc3sccn3c2/C=N/NC(=N)N)c(C)s1 | 15.5 | 15.5 | 16.6 | 15.5 | 16.2 | 17.4 | 17.8 | 13.8 | 16.2 | 32.4 |  | 33.1 | 30.2 | 30.9 | 33.9 | 32.4 | 26.9 | 30.2
Cc1cc(-c2nc3n(c2/C=N/NC(=N)N)CCS3)c(C)s1 | 13.8 | 20.9 | 17 | 18.6 | 15.5 | 24 | 17.4 | 15.5 | 24 | 29.5 |  | 35.5 | 34.7 | 29.5 | 47.9 | 38 | 30.9 | 41.7
COc1cc([N+](=O)[O-])c(OC)cc1-c1nc2sc(Cl)cn2c1/C=N\Nc1ccccn1 | 44.7 | 9.12 | 25.7 | 15.5 | 33.1 | 20 | 13.5 | 16.2 | 17.4 |  | 35.5 |  | 30.2 | 46.8 | 33.1 | 30.9 |  | 41.7
N=C(N)N/N=C/c1c(-c2cccs2)nc2sccn12 | 9.77 | 6.76 | 12.9 | 12 | 15.1 | 10.2 | 8.32 | 12.3 | 14.8 | 24 | 38 | 29.5 | 25.7 | 28.8 | 26.9 | 21.9 | 24.5 | 28.2
Cc1cn2c(/C=N/Nc3ccccn3)c(-c3ccc(Cl)c([N+](=O)[O-])c3)nc2s1 | 26.3 | 16.6 | 11.5 | 7.76 | 18.2 | 9.12 | 15.5 | 11.7 | 13.8 | 42.7 | 33.9 | 30.9 | 19.5 | 38 | 25.7 | 39.8 | 38.9 | 38.9
N=C(N)N/N=C/c1c(-c2ccsc2)nc2n1CCS2 | 22.9 | 19.1 | 28.8 | 25.1 | 21.9 | 14.5 | 28.2 | 17.4 | 32.4 |  |  |  |  |  |  |  |  | 

Stronger by GI50 [1], values ahead:

GI50 [1] [µM] | GI50 [2] [µM] | GI50 [3] [µM] | GI50 [4] [µM] | GI50 [5] [µM] | GI50 [6] [µM] | GI50 [7] [µM] | GI50 [8] [µM] | GI50 [9] [µM] | Compound | TGI [1] [µM] | TGI [2] [µM] | TGI [3] [µM] | TGI [4] [µM] | TGI [5] [µM] | TGI [6] [µM] | TGI [7] [µM] | TGI [8] [µM] | TGI [9] [µM]
1.86 | 1.7 | 1.7 | 1.2 | 2.04 | 1.86 | 2.19 | 1.51 | 2.29 | N=C(N)N/N=C/c1c(-c2ccc(Cl)c([N+](=O)[O-])c2)nc2ccccn12 | 7.94 | 3.8 | 3.8 | 3.02 | 3.63 | 3.63 | 4.9 | 3.09 | 5.37
2.57 | 1.82 | 7.76 | 4.27 | 2.24 | 6.46 | 4.27 | 3.02 | 5.75 | Cc1cn2c(/C=N/NC(=N)N)c(-c3cccs3)nc2s1 | 8.13 | 4.07 | 25.1 | 11.7 | 5.89 | 17.4 | 14.1 | 12.3 | 18.6
0.339 | 0.138 | 0.676 | 0.447 | 0.708 | 1.1 | 0.832 | 2.29 | 0.741 | N=C(N)N/N=C/c1c(-c2ccc(Cl)c([N+](=O)[O-])c2)nc2sc3ccccc3n12 | 3.63 |  | 3.8 | 3.02 | 2.75 | 1.95 | 3.89 | 14.8 | 9.55
3.72 | 47.9 | 9.77 | 8.32 | 7.41 | 12 | 14.1 | 4.79 | 4.47 | Cc1cc(-c2nc3sc(C)cn3c2/C=N/NC(=N)N)c(C)s1 | 11.7 |  | 25.1 | 18.2 | 15.1 | 33.1 | 32.4 | 19.1 | 13.5
1.82 | 10.2 | 11.2 | 8.71 | 10 | 10.5 | 10 | 8.13 | 12.3 | N=C(N)N/N=C/c1c(-c2cc(Cl)sc2Cl)nc2n1CCS2 | 16.2 | 24.5 | 22.4 | 17.4 | 20.4 | 22.9 | 20 | 15.1 | 22.9
0.977 | 1 | 2.69 | 1.12 | 2.82 | 1.1 | 1.62 | 1.55 | 1.66 | N=C(N)N/N=C/c1c(-c2cc(Cl)sc2Cl)nc2sccn12 | 2.34 | 2.14 | 10.7 | 2.82 | 7.24 | 3.55 | 5.75 | 6.17 | 4.27
6.03 | 10.2 | 9.33 | 8.13 | 8.51 | 7.94 | 8.51 | 9.33 | 10 | COc1cc(OC)cc(-c2nc3sccn3c2/C=N/NC(=N)N)c1 | 14.8 | 19.1 | 20.4 | 17.4 | 17.8 | 17 | 17.8 | 16.2 | 20.4
2.24 | 2.34 | 2.04 | 1.62 | 1.91 | 1.82 | 2.19 | 1.95 | 3.31 | COc1cc([N+](=O)[O-])c(OC)cc1-c1nc2sc(Cl)cn2c1/C=N\NC(=N)N/N=C\c1c(-c2cc(OC)c([N+](=O)[O-])cc2OC)nc2sc(Cl)cn12 | 7.08 |  | 3.98 | 2.57 | 5.13 | 3.8 | 4.9 | 3.8 | 6.76
5.37 | 7.76 | 13.8 | 6.92 | 8.13 | 11 | 10.2 | 7.59 | 7.76 | Cc1cn2c(/C=N/NC(=N)N)c(-c3ccsc3)nc2s1 | 20.4 | 46.8 | 41.7 | 19.5 | 19.5 | 27.5 | 28.2 | 20 | 22.4
